Compound activity (PubChem)
Most compounds without a hit are left out; they make up all but 1.5% or so of the library.
HDAC3 inh: inhibitors of human histone deacetylase 3 | inhibition, % at 8.3 µM | actives 0.15% (n = 320,000) | O15379 | AID 2718 | recombinant HDAC3, fluorogenic peptide/trypsin coupled, fluorescence; in the data active = inhibition above about 26%, passing the limit was not always enough; inconclusive = no clear call, values can overlap the other calls
T cell HTS: modulates CD8 T cell binding to vesicles; 2C CD8+ T cell-vesicle binding, flow cytometry; stronger effect = lower value; response (vesicle binding), % at 7 µM; actives 0.068% (n = 330,000); AID 2052;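 active = response, share of CD8 T cells binding vesicles, and their 90th percentile fluorescence all below set limits, cut at about 80% in these data, passing the limit was not always enough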;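 note: values below 100% mean blocked vesicle binding to the CD8+ T cells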
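Also added: QL9-peptide-loaded Drosophila micro-vesicles bearing Ld, ICAM-1 and B7-1; Test system: purified 2C TCR transgenic mouse naive CD8+ T cells; Measured by: cytometric PE anti-B7-1 and Alexa647 anti-CD8 signals after 1% paraformaldehyde fixation; Timing: binding step 1.5 h, 37 °C, antibody labelling 20 min, ice.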
LANA-H2A inh: blocks KSHV LANA binding to histone H2A/H2B | Q9QR71 | actives 0.6% (n = 320,000) | cell-free LANA-H2A/H2B peptide, fluorescence polarization | inhibition, % (test concentration not listed) | AID 2629; in the data active = inhibition mostly above about 10%, no sharp cut-off; inactive = mostly below about 6.7%
Pemphigus Ab inh: blocks pemphigus antibody binding to human desmoglein-3; AID 588358; DSG3-coupled beads, scFv-anti-DSG3-GFP binding, flow cytometry; stronger effect = lower value; binding (percent of control), % at 10 µM; actives 0.48% (n = 310,000); P32926;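 active = binding more than 3 SD below its plate's average and above zero; inconclusive = below that plate limit but binding exactly zero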;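 note: hits lower antibody fragment binding to DSG3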
Target sequence (P32926 whole entry, looked up, the tested form may be a part): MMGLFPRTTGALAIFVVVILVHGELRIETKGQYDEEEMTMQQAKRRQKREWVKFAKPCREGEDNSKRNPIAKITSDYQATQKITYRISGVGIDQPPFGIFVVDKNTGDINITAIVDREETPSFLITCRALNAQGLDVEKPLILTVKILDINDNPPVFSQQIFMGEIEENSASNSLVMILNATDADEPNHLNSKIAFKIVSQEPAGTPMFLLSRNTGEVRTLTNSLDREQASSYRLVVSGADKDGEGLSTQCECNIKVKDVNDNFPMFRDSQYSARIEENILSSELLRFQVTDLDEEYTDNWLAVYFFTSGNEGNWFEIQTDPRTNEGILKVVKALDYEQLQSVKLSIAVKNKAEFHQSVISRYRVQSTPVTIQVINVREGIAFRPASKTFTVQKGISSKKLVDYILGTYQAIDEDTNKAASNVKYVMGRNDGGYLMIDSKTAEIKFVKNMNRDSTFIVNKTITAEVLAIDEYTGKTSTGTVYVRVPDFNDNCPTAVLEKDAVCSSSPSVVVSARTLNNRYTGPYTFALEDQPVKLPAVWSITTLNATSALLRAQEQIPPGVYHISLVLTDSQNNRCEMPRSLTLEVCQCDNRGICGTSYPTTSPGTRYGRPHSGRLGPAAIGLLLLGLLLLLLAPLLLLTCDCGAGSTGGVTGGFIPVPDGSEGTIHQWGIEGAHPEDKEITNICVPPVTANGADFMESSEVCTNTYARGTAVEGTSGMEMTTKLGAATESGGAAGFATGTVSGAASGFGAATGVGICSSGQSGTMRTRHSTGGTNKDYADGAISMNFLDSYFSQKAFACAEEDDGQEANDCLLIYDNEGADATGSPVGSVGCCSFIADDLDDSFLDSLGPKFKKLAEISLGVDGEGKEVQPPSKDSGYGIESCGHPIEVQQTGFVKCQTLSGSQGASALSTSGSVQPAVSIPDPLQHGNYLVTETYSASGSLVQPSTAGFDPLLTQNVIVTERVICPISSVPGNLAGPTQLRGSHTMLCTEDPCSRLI
Arrestin-AP2 inh: blocks beta-arrestin peptide binding to AP2 adaptin | FITC-arrestin peptide / GST-AP2 beads, flow cytometry; AP2 beta2 appendage carries R879A mutation | inhibition, % at 10 µM | actives 0.31% (n = 340,000);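 active = inhibition above a set limit, near 3 SD of compounds lacking own fluorescence, cut at about 54% in these data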
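Material – GST-tagged AP2 beta2-adaptin appendage (R879A) on 4 µm glutathione beads · Probe or stimulus – fluorescein-tagged arrestin peptide at 50 nM final · Timing – 12 min plus 1 h, RT · Detection – bead flow cytometry, FITC channel · Read-out basis – inhibition as reduced fluorescein signal on beads, percent · Medium – PBS plus Tween 20 (0.05%) and BSA (0.1%)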
Large screens that a line does not name were inactive; ! = not active in a repeat.

CC(CN1CCOCC1)OC(=O)COc1ccc(F)cc1 (stereo not drawn)	none
CCOC(=O)COn1c(=O)c(-c2ccc(F)cc2)[n+]([O-])c2ccccc21	none
Cc1sc2ncnc(-n3cnc4ccccc43)c2c1C	LANA-H2A inh 83
CC(Sc1nc2ccccc2[nH]1)C(=O)NC1CCCCC1C (stereo not drawn)	T cell HTS 49 (no result: Pemphigus Ab inh)
Cc1ccsc1/C=C/C1=Cc2c(sc(NC(=O)CSc3n[nH]c(N)n3)c2C#N)C(C)(C)C1	Pemphigus Ab inh 70
NC(=O)C1CCN(C(=O)c2cc(Cl)c3c(c2)OCCO3)CC1	none
CCOc1ccc(NC(=O)CN(C)C(=O)c2cc3c(s2)CCCCC3)cc1OCC	none
CCOc1nc(Nc2ccccc2F)nc(OCC)n1	none
CC(C)CC(=O)c1c[nH]c(C(=O)N2CCN(Cc3ccccc3)CC2)c1	LANA-H2A inh active (no result: Pemphigus Ab inh)
Cc1csc2nc(CN3CCN(CC(=O)N(C)C)CC3)cc(=O)n12	none
CC(=O)N(Nc1ccccc1)c1ccccc1	Pemphigus Ab inh 67
C=CCOC(=O)C1=C(C)NC(=O)NC1c1cc(Cl)cc(Cl)c1OC (stereo not drawn)	none
CN(N=O)c1ccc(CC2CCc3ccccc32)cc1 (stereo not drawn)	none (no result: HDAC3 inh, T cell HTS, LANA-H2A inh)
COC(=O)C1=C(CS(=O)(=O)c2cc(Cl)ccc2OC)NC(=O)NC1c1ccc(O)c(OC)c1 (stereo not drawn)	none (no result: Pemphigus Ab inh)
COc1cc(NC(=O)C(C)Oc2ccccc2)ccc1NC(=O)COc1ccccc1 (stereo not drawn)	none (no result: Pemphigus Ab inh)
Cn1sccc1=O	none
c1ccc(Nc2nc(-c3ccccc3)ns2)cc1	Pemphigus Ab inh 58
Cc1cc(S(=O)(=O)N2CCCOC2CNC(=O)C(=O)NCCCN2CCOCC2)ccc1F (stereo not drawn)	none
COc1ccc(NC(=O)CCC(=O)NCc2ccco2)c([N+](=O)[O-])c1	none
O=C(CNC(=O)c1ccc(Br)cc1)N=Nc1c(O)[nH]c2ccc([N+](=O)[O-])cc12	Pemphigus Ab inh 35.0
Cc1ccccc1C(=O)NNc1ncnc2c1cnn2C	LANA-H2A inh 26.3
CCn1nc(C)c(CNC(=O)C2CCC(=O)N(Cc3ccc(Cl)cc3)C2)c1C (stereo not drawn)	none
Cc1ccc(C)c(N2CCN(C(=O)c3ccc(Cl)c(NC4=NC5CS(=O)(=O)CC5S4)c3)CC2)c1 (stereo not drawn)	none
CCOc1ccccc1NC(=O)Cn1c(=O)n(CCC(=O)NC2CCCC2)c(=O)c2ccccc21	LANA-H2A inh 31
COc1ccc(NC(=O)c2ccc3ccccc3c2)cc1	Pemphigus Ab inh 96.6
CCc1nnc(NC(=O)CSc2nnc3c(n2)[nH]c2ccccc23)s1	Pemphigus Ab inh 31.6
CCc1c2ccccc2nn1-c1ccccc1C(=O)C(C)=O	LANA-H2A inh 10
COc1ccc(NC(=O)Nc2ccc(O)c3ccccc23)cc1	T cell HTS 37.0
Cc1ccc(S(=O)(=O)NCC(=O)OCC(=O)Nc2ccc3c(c2)OCCO3)cc1	LANA-H2A inh 19
CC(C)(C)OC(=O)NCCCC[C@H](NC(=O)c1[nH]cnc1C(=O)Nc1ccccc1)C(=O)OC(C)(C)C	HDAC3 inh 36.7
Cc1nc(-c2ccccc2)sc1-c1n[nH]c(=S)n1C	none
C=CC[C@H](CC(=O)N(CCO)Cc1ccccc1)C(=O)N[C@H](COC(=O)[C@@H](CC=C)Cc1ccc(F)cc1)Cc1c[nH]c2ccccc12	HDAC3 inh 41
Cc1ccc(NC(=O)CN(C)C(=O)CCSc2ccc(F)cc2)cc1	LANA-H2A inh 18
COc1ccc(S(=O)(=O)N2CCOCC2)cc1NC(=O)CN1C(=O)NC2(CCC(C)CC2)C1=O (stereo not drawn)	none (no result: HDAC3 inh, T cell HTS, LANA-H2A inh, Arrestin-AP2 inh)
COc1ccc(C2=CCCC2)c(OC)c1	none (no result: HDAC3 inh, T cell HTS, LANA-H2A inh)
COC(=O)c1ccc(OC(=O)c2ccccn2)cc1	HDAC3 inh 46 (no result: Pemphigus Ab inh)
COc1cccc(C(=O)Nc2ccc(NC(C)=O)cc2)c1	LANA-H2A inh 41.0
CCCCCCC#Cc1ccc2c(c1)COc1c3ccccc3nn1-2	T cell HTS 0.0
CCCCN(C(=O)C1CC(=O)N(c2ccc3c(c2)OCCO3)C1)c1c(N)n(CCCC)c(=O)[nH]c1=O (stereo not drawn)	LANA-H2A inh 25
CC(C)(C)OC(=O)N[C@@H](Cc1ccccc1)c1nnc(S(=O)(=O)Cc2ccccc2)o1	HDAC3 inh 76 (no result: Pemphigus Ab inh, Arrestin-AP2 inh)
O=C(c1ccc(-c2cccc(C(F)(F)F)c2)o1)N1CCCC(C(F)(F)F)C1 (stereo not drawn)	HDAC3 inh 30
CCCC(=O)Nc1nn(CCC)c2nc3ccccc3cc12	LANA-H2A inh 15.0
Cc1ccc(CCN2CC(C(=O)NC3CCCC3)CC2=O)cc1 (stereo not drawn)	none
O=C(COC(=O)C1(c2ccccc2F)CCCC1)N1CCNC1=O	none (no result: HDAC3 inh, T cell HTS, LANA-H2A inh)
CC(=O)c1ccc(COC(=O)c2cc3ccccc3oc2=O)cc1	LANA-H2A inh 11
Cc1ccc2oc(-c3cccc(N)c3)nc2c1	none
Cc1c([N+](=O)[O-])cc(C(=O)Nc2ccc(NC(=O)c3ccco3)cc2)cc1[N+](=O)[O-]	Pemphigus Ab inh 96.0
CC(=O)O[C@]1(C(C)=O)CC[C@H]2[C@@H]3C=C(Cl)C4=CC(=O)[C@@H]5C[C@@H]5[C@]4(C)[C@H]3CC[C@@]21C	LANA-H2A inh 15!
CCOC(=O)c1cc(C(C)(C)C)nc(SC)c1C#N	LANA-H2A inh 30 (no result: Pemphigus Ab inh)
O=C(Cc1ccccc1)Nc1c2c(nn1-c1cccc(Cl)c1)CS(=O)(=O)C2	Pemphigus Ab inh 86.1
CCCOc1ccc(-c2c(=O)n(OCC(=O)OCC)c3ccccc3[n+]2[O-])cc1	HDAC3 inh 34
CC(=O)c1cccc(S(=O)(=O)Nc2ccccc2N2CCOCC2)c1	Pemphigus Ab inh inconclusive
CN(C)C1(CNC(=O)c2cccc(S(=O)(=O)NCc3ccccc3)c2)CCCCC1	none
CCC(C)N(C(=O)CSc1nc(-c2cccs2)nc2ccccc12)C1CCS(=O)(=O)C1 (stereo not drawn)	none (no result: HDAC3 inh, T cell HTS, LANA-H2A inh)
O=Cc1cn(-c2ccccc2)nc1-c1ccc2c(c1)OCCO2	none
CC(=O)c1cccc(NC(=O)C2CCCN2S(=O)(=O)c2ccccc2C(F)(F)F)c1 (stereo not drawn)	Pemphigus Ab inh 69.4 (no result: HDAC3 inh, T cell HTS, LANA-H2A inh, Arrestin-AP2 inh)
Cc1c(N(C)C)c(=O)n(-c2ccccc2)n1C	LANA-H2A inh 42
CCCCCCC(=O)N(O)C1CC(=O)N(Cc2ccccc2)C1=O (stereo not drawn)	HDAC3 inh 78
COc1cccc(NS(=O)(=O)c2c(C)cc(C)cc2C)c1	LANA-H2A inh 18.7
